From PubChem BioAssay
This is a sample that favours compounds with a hit; in the whole collection about 2.4% have one here.
S1P4 agonist: agonists of human S1P4 receptor. O95977. S1P4-expressing cell line, agonist reporter assay. activation, % at 4.98 µM. actives 0.35% (n = 220,000). AID 1509; in the data active = activation above about 11%;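 also: 0% = DMSO vehicle and 100% = reference agonist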
Target sequence (O95977 whole entry, looked up): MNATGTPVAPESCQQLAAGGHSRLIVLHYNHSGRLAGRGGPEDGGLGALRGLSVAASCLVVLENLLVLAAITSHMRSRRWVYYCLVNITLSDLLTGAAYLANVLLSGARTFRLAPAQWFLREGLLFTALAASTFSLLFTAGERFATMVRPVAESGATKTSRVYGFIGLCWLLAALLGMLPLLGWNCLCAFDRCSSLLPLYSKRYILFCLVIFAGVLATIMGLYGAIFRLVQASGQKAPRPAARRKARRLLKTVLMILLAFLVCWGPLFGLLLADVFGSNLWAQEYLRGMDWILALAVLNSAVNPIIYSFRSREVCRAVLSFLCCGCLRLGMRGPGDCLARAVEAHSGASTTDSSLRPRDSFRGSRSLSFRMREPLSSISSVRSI
S1P4 antag: antagonists of human S1P4 receptor. O95977. S1P4-expressing cells, antagonist mode, reporter read-out. inhibition, % at 4.98 µM. actives 0.26% (n = 220,000); in the data active = inhibition above about 29%;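 also: 0% = wells stimulated with agonist and 100% = vehicle wells without agonist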
NPY1 pot ag: potentiators or agonists of human neuropeptide Y receptor Y1 | P25929 | NPY-Y1 expressing cells, potentiator/agonist activation | activation, % at 3.6 µM | actives 0.37% (n = 220,000) | AID 1304; in the data active = activation above about 33%, passing the limit was not always enough;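 also: cells stimulated with NPY at EC10 then isoproterenol at EC100; 0% = low agonist plus stimulus and 100% = saturating agonist plus stimulus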
NPY Y1 blocker: NPY-Y1 (human) receptor antagonism; P25929; HEK293-CNG Y1 cells, membrane potential fluorescence; NPY at EC95, then isoproterenol; inhibition, % at 3.6 µM; actives 1% (n = 200,000); AID 1040;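 active = inhibition above the campaign mean inhibition of all tested compounds plus 3 SD, cut at about 20% in these data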;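 also: 0% = DMSO wells given NPY plus isoproterenol and 100% = isoproterenol alone without NPY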
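System: HEK293 cells with Y1 receptor plus CNG channel / Probe or stimulus: NPY 25 nM then isoproterenol 1 µM plus Ro 20-1724 25 µM / Compound: one concentration, 3.6 µM, in 0.4% DMSO / Schedule: compound incubation 1 h at room temperature, readout 45 min post-stimulation / Measured by: membrane potential fluorescence / Read-out: % inhibition of NPY effect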
NPY Y2 blocker: NPY-Y2 (human) receptor antagonism | NPY-Y2 expressing cells, antagonist mode | AID 793 | actives 0.99% (n = 140,000) | inhibition, % at 2.7 µM; in the data active = inhibition above about 17%;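 also: 0% = vehicle with agonist challenge and 100% = reference antagonist with challenge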
NPY-Y2 PAM-ag: human NPY-Y2 potentiation or agonism, primary screen; cells expressing NPY-Y2, potentiator/agonist read-out; activation, % at 3.6 µM; actives 0.45% (n = 220,000); in the data active = activation above about 27%;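 also: cells stimulated with NPY near EC25 plus isoproterenol at EC100; 0% = vehicle plus submaximal agonist and 100% = vehicle plus saturating agonist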
S1P4 antag cf: human S1P4 antagonism, confirmation | shares compounds with S1P4 antag | S1P4-expressing cell line, antagonist mode, reporter read-out | inhibition, % at 4.98 µM | actives 71% (n = 520); in the data active = inhibition above about 30%
S1P1 antagonist: human S1P1 antagonism as S1P4 antagonist counter-screen. shares compounds with S1P4 antag. actives 37% (n = 520). AID 1564. cell-based S1P1 antagonist counterscreen, inhibition. inhibition, % at 4.98 µM; in the data active = inhibition above about 40%;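 also: receptor stimulated with S1P near its EC80; 0% = agonist stimulated wells and 100% = vehicle only wells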
* marks the source's active call; other numbers are inactive results.

Results for COc1ccc(N(C(=O)CCl)C(C(=O)NCCc2ccccc2)c2cccs2)cc1 (configuration not stated) ?
S1P4 agonist: 0; S1P4 antag: 30*; NPY1 pot ag: 54*; NPY Y1 blocker: 0; NPY Y2 blocker: 2; NPY-Y2 PAM-ag: 35*; S1P4 antag cf: 99*; S1P1 antagonist: 16

What do the screens show for `CC(C)COc1ccc(/C(O)=C2/C(=O)C(=O)N(CCN(C)C)C2c2ccncc2)cc1` (configuration not stated)?
S1P4 agonist: 0; S1P4 antag: -11; NPY1 pot ag: 3; NPY Y1 blocker: 6; NPY Y2 blocker: 1; NPY-Y2 PAM-ag: 3

How did CCN(CC(=O)NCc1cccs1)C(=O)CCc1c[nH]c2ccccc12 do in these assays?
S1P4 agonist: 1; S1P4 antag: -14; NPY1 pot ag: -10; NPY Y1 blocker: -4; NPY-Y2 PAM-ag: -9

What do the screens show for `CCOc1cc(/C=C\[N+](=O)[O-])ccc1OCC(=O)Nc1ccccc1C`?
S1P4 agonist: 1; S1P4 antag: 58*; NPY1 pot ag: -18; NPY Y1 blocker: -4; NPY Y2 blocker: 2; NPY-Y2 PAM-ag: 4; S1P4 antag cf: 118*; S1P1 antagonist: 84*

How did Cc1ccnc(NS(=O)(=O)c2ccc(NC(=O)C3C4C=CC(C4)C3C(=O)O)cc2)n1 (configuration not stated) do in these assays?
S1P4 agonist: -2; S1P4 antag: 2; NPY1 pot ag: 7; NPY Y1 blocker: 0; NPY-Y2 PAM-ag: -8

What do the screens show for `O=C(Nc1nnc(-c2ccc3c(c2)CCCC3)o1)c1ccccc1`?
S1P4 agonist: 2; S1P4 antag: 31*; NPY1 pot ag: -34; NPY Y1 blocker: 10; NPY Y2 blocker: 12; NPY-Y2 PAM-ag: -18; S1P4 antag cf: 102*; S1P1 antagonist: 96*

What do the screens show for `Clc1ccccc1N=C1NN=C(c2cccs2)CS1`?
S1P4 agonist: 2; S1P4 antag: 5; NPY1 pot ag: 18; NPY Y1 blocker: 0; NPY-Y2 PAM-ag: -8

How did O=C(Nc1nnc(SCc2ccc(F)cc2)s1)c1ccccn1 do in these assays?
S1P4 agonist: 0; S1P4 antag: 31*; NPY1 pot ag: -3; NPY Y1 blocker: -1; NPY-Y2 PAM-ag: -5; S1P4 antag cf: 101*; S1P1 antagonist: 73*

Results for COc1ccc(NS(=O)(=O)c2ccc(N3CC(O)=C(c4ccccc4)C3=N)cc2)cc1 ?
S1P4 agonist: 2; S1P4 antag: -20; NPY1 pot ag: -1; NPY-Y2 PAM-ag: 5

What do the screens show for `O=C(NNC(=O)C1CCN(S(=O)(=O)c2ccc(Cl)cc2)CC1)c1ccccc1`?
S1P4 agonist: -2; S1P4 antag: -3; NPY1 pot ag: -6; NPY Y1 blocker: -2; NPY Y2 blocker: 2; NPY-Y2 PAM-ag: 5

Results for Cc1ccc(CNC(=O)CSc2c3c(nc4ccc(Cl)cc24)CCCC3)o1 ?
S1P4 agonist: -1; S1P4 antag: 35*; NPY1 pot ag: -21; NPY Y1 blocker: 5; NPY Y2 blocker: 6; NPY-Y2 PAM-ag: -4; S1P4 antag cf: 29*; S1P1 antagonist: 7

How did O=c1c(Cl)c(Cl)cnn1-c1ccccc1 do in these assays?
S1P4 agonist: 2; S1P4 antag: 101*; NPY1 pot ag: 10; NPY Y1 blocker: 7; NPY Y2 blocker: 3; NPY-Y2 PAM-ag: 2; S1P4 antag cf: 122*; S1P1 antagonist: 72*

How did COc1cc(/C=C(\C#N)c2nc3ccccc3s2)cc([N+](=O)[O-])c1O do in these assays?
S1P4 agonist: 0; S1P4 antag: 9; NPY1 pot ag: 17; NPY Y1 blocker: 0; NPY-Y2 PAM-ag: 13

What do the screens show for `N#Cc1nccnc1S(=O)(=O)c1cccs1`?
S1P4 agonist: 0; S1P4 antag: 41*; NPY1 pot ag: 21; NPY-Y2 PAM-ag: -6; S1P4 antag cf: 97*; S1P1 antagonist: 56*

What do the screens show for `CCC(=O)N1CCc2cc(S(=O)(=O)N(CC)c3cccc(C)c3)ccc21`?
S1P4 agonist: -2; S1P4 antag: -5; NPY1 pot ag: 13; NPY Y1 blocker: 2; NPY Y2 blocker: 5; NPY-Y2 PAM-ag: -6

What do the screens show for `COc1ccc(-c2csc(Nc3cccnc3)n2)cc1`?
S1P4 agonist: 0; S1P4 antag: 1; NPY1 pot ag: 13; NPY Y1 blocker: -11; NPY Y2 blocker: -8; NPY-Y2 PAM-ag: 29

What do the screens show for `Cc1ccc(-c2nc(CS(=O)CC(=O)NC3CCC(C)CC3)c(C)o2)cc1` (configuration not stated)?
S1P4 agonist: 1; S1P4 antag: 78*; NPY1 pot ag: -13; NPY Y1 blocker: 10; NPY Y2 blocker: 6; NPY-Y2 PAM-ag: -13; S1P4 antag cf: 12; S1P1 antagonist: 34

How did CC(C)N1CCC2(CC1)N=C(c1ccc3c(c1)OCO3)CC(c1cc(Cl)ccc1O)N2 (configuration not stated) do in these assays?
S1P4 agonist: 0; S1P4 antag: 35*; NPY1 pot ag: 17; NPY Y1 blocker: 0; NPY Y2 blocker: 4; NPY-Y2 PAM-ag: 3; S1P4 antag cf: 79*; S1P1 antagonist: 23

How did CCCCOc1ccc(C2CCC(C(C)=O)C(C)C2)cc1 (configuration not stated) do in these assays?
S1P4 agonist: -1; S1P4 antag: 2; NPY1 pot ag: -17; NPY-Y2 PAM-ag: 8

How did N#Cc1ccc(/C=C/C(=O)c2cccnc2)cc1 do in these assays?
S1P4 agonist: 1; S1P4 antag: 44*; NPY1 pot ag: -1; NPY Y1 blocker: 2; NPY-Y2 PAM-ag: 0; S1P4 antag cf: 53*; S1P1 antagonist: 52*

What do the screens show for `CCc1ccc2c(c1)C(c1ccc([N+](=O)[O-])cc1)=NNC(c1ccc(Br)cc1)=N2`?
S1P4 agonist: 0; S1P4 antag: -2; NPY1 pot ag: -7; NPY Y1 blocker: 5; NPY Y2 blocker: 0; NPY-Y2 PAM-ag: 11

What do the screens show for `CCCC[n+]1c(-c2ccc(Cl)cc2Cl)csc1Nc1ccccc1`?
S1P4 agonist: -2; S1P4 antag: -11; NPY1 pot ag: -10; NPY Y1 blocker: 17; NPY Y2 blocker: 3; NPY-Y2 PAM-ag: 15

How did Cc1ccc(C(=O)N/C(=C\c2ccc(-c3ccc(Cl)cc3)o2)C(=O)NCCCN(C)C)cc1 do in these assays?
S1P4 agonist: -1; S1P4 antag: 36*; NPY1 pot ag: -14; NPY Y1 blocker: 21*; NPY-Y2 PAM-ag: -2; S1P4 antag cf: 2; S1P1 antagonist: -5

What do the screens show for `CCOC(=O)C1(CCOc2ccccc2)CCN(Cc2cc(OC)c3c(c2)OCO3)CC1`?
S1P4 agonist: -1; S1P4 antag: 0; NPY1 pot ag: -28; NPY Y1 blocker: 14; NPY-Y2 PAM-ag: -40
